According to ChEMBL document CHEMBL4680079, “Discovery of a Quinoline-4-carboxamide Derivative with a Novel Mechanism of Action, Multistage Antimalarial Activity, and Potent in Vivo Efficacy” (J Med Chem, 2016):
In brackets after ≈: the same amount, converted by molar mass.

Columns and labels:
Plasmodium berghei [1] = experiment: Antiplasmodial activity against Plasmodium berghei ookinete form assessed as growth inhibition incubated for 22 hrs by GFP-based fluorescence microscopic analysis; type: functional, organism-based
Plasmodium yoelii = experiment: Antiplasmodial activity against Plasmodium yoelli liver stage forms; type: functional, organism-based
Plasmodium falciparum [2] = experiment: Antiplasmodial activity against late stage (IV/V) Plasmodium falciparum NF54 gametocytes transfected with GFP-LUC assessed as growth inhibition incubated for 72 hrs by mitotracker Red-CMXROS dye based fluorescence microscopic analysis; type: functional, organism-based; details: NF54, 72 h
In short: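 NF54 pfs16-LUC-GFP stage IV–V gametocytes (10% parasitaemia, 0.1% haematocrit) exposed to compound in 0.4% DMSO, three concentrations per log, for 72 h at 37°C under 5% CO2/5% O2/90% N2. MitoTracker Red CM-H2Xros then added for 16 h and viable gametocytes counted by imaging.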

Plasmodium falciparum [3] = experiment: Antiplasmodial activity against chloroquine-sensitive Plasmodium falciparum 3D7 infected in human red blood cells assessed as growth inhibition by SYBR Green fluorescence assay; type: functional, organism-based, RBC; details: 3D7, Erythrocyte
In short: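 P. falciparum 3D7 grown in 5% human red cells in RPMI 1640 (pH 7.3) with 0.5% Albumax II, hypoxanthine and gentamicin at 37°C under 1% O₂/3% CO₂. Growth measured by SYBR green fluorescence (ex 485/em 528 nm), with mefloquine as assay control. EC50 calculated.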

MRC5 = experiment: Antiproliferative activity against human MRC5 cells assessed as reduction in cell viability after 68 hrs by resazurin dye based fluorescence assay; details: MRC5, 68 h
In short: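 MRC-5 fibroblasts plated overnight as monolayers, exposed to compound pre-diluted in MEM for 68 h. Resazurin then added (final 50 μM) for 3 h, fluorescence read at ex 528/em 590 nm. Signal converted to % inhibition against high- and no-inhibition controls. Plates accepted at Z' > 0.5.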

[4] = Intrinsic clearance in CD1 mouse liver microsomes at 0.5 uM in presence of NADPH incubated upto 30 mins by UPLC-MS/MS analysis; type: ADME, Microsome; details: 0.5 h
In short: (§1)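 Compound at 0.5 μM incubated with female CD1 mouse, male Sprague-Dawley rat or pooled human liver microsomes (0.5 mg/mL, 50 mM potassium phosphate, pH 7.4). Reaction started with excess NADPH. Samples taken at 0-30 min, quenched in acetonitrile, analysed by UPLC-MS/MS. Verapamil used as control, single time course.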

[5] = Kinetic aqueous solubility of the compound by laser nephelometry; type: physicochemical; details: read-out: Kinetic_solubility
In short: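 Kinetic solubility measured by laser nephelometry. DMSO serial dilutions diluted into water to give final 100–5 μg/mL at 1.0% DMSO. Read immediately, in triplicate aliquots.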

[6] = Permeability of the compound at 10 uM incubated for 5 hrs by UPLC-MS/MS analysis based PAMPA method; type: ADME; details: read-out: permeability
In short: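 PAMPA run on a lipid-oil-lipid tri-layer filter at pH 7.4. Compound at 10 μM in PBS (DMSO ≤5%) in donor wells, PBS in acceptor wells, kept 5 h at room temperature. Both compartments quantified by UPLC-MS/MS. Data accepted only when recovery exceeded 70%.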

[7] = Intrinsic clearance in human liver microsomes at 0.5 uM in presence of NADPH incubated upto 30 mins by UPLC-MS/MS analysis; type: ADME, Microsome; details: 0.5 h; in short: as §1
[8] = molecular target: Voltage-gated inwardly rectifying potassium channel KCNH2 (Homo sapiens, UniProt Q12809); experiment: Inhibition of human ERG by IonWorks patch-clamp electrophysiology method
Chain of Voltage-gated inwardly rectifying potassium channel KCNH2 (Q12809 whole entry): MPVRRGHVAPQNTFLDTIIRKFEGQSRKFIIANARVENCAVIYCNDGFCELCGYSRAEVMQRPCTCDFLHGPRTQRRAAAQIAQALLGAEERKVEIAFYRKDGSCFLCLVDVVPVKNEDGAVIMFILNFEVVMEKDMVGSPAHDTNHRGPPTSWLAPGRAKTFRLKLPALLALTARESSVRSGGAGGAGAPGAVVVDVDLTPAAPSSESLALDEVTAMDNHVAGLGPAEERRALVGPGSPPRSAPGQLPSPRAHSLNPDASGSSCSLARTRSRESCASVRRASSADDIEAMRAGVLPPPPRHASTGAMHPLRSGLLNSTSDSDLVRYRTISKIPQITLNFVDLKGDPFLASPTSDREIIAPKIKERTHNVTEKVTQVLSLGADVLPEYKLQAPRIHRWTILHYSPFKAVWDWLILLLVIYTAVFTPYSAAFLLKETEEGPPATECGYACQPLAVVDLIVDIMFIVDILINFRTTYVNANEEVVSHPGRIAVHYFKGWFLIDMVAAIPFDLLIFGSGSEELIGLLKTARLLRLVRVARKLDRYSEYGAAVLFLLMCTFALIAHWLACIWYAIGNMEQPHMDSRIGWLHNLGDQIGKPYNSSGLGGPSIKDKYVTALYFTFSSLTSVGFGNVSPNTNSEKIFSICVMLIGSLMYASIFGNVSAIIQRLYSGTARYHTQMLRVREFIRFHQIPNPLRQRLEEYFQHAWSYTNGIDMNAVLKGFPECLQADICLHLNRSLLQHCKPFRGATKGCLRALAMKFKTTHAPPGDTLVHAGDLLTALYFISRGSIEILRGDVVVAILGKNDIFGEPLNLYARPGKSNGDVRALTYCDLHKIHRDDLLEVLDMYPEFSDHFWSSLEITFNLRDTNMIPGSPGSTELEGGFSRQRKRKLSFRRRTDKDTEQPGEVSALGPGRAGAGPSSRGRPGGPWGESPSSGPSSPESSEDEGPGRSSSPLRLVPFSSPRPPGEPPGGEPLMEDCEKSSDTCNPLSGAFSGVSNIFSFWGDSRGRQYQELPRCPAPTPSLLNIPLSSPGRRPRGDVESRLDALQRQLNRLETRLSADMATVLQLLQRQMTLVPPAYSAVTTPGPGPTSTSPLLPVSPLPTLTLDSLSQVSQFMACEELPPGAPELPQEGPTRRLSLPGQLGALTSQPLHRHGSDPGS
In short: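 hERG K⁺ channel inhibition measured by IonWorks patch-clamp electrophysiology. Eight-point concentration-response curves made from 3-fold serial dilutions down from the maximum final assay concentration. Each curve generated on 2 occasions.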

[9] = Clearance in NMRI mouse blood at 3 mg/kg, iv administered as bolus dose by UPLC-MS/MS analysis; type: ADME, organism-based
In short: (§2)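 Intravenous bolus solution, 3 mg free base/kg (5 mL/kg; 10% DMSO, 90% saline), given to female NMRI mice (n=3). Compound level in blood determined by UPLC-MS/MS. PK parameters derived from the blood concentration-time curve.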

[10] = Volume of distribution at steady state in NMRI mouse at 3 mg/kg, iv administered as bolus dose by UPLC-MS/MS analysis; type: ADME, organism-based; details: in vivo, read-out: Vdss; in short: as §2
[11] = Half-life in NMRI mouse at 3 mg/kg, iv administered as bolus dose by UPLC-MS/MS analysis; type: ADME, organism-based; details: in vivo; in short: as §2
[12] = Cmax in NMRI mouse at 10 mg/kg, po administered as gavage by UPLC-MS/MS analysis; type: ADME, organism-based; design: route oral, dose 10 mg/kg; details: in vivo
In short: (§3)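 Female NMRI mice (n=3) dosed by oral gavage as a solution at 10 mg free base/kg (10 mL/kg; vehicle 5 or 10% DMSO, 40% PEG400). Blood levels measured by UPLC-MS/MS. Parameters derived from the blood concentration-time curve.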

[13] = AUC in NMRI mouse at 10 mg/kg, po administered as gavage by UPLC-MS/MS analysis; type: ADME, organism-based; design: dose 10 mg/kg; details: in vivo; in short: as §3
[14] = Tmax in NMRI mouse at 10 mg/kg, po administered as gavage by UPLC-MS/MS analysis; type: ADME, organism-based; details: in vivo; in short: as §3
[15] = Oral bioavailability in NMRI mouse at 10 mg/kg administered via gavage by UPLC-MS/MS analysis; type: ADME, organism-based; details: in vivo; in short: as §3
Plasmodium berghei [16] = experiment: Antiplasmodial activity against Plasmodium berghei ANKA infected in NMRI mouse assessed as reduction in parasitemia at 30 mg/kg, po QD for 4 days; type: functional; design: scale not given: the % may be the effect or the level left; details: time 4 day
In short: (§4)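 Female NMRI mice (n=3 per group, randomized, not blinded) infected with GFP-transfected P. berghei ANKA. Oral dosing once daily for 4 days in 10% DMSO/40% PEG400/50% water or HPMC suspension vehicle. Parasitaemia measured by flow cytometry on blood collected 96 h after infection. Mice watched for toxicity over 4 h post-dose each day.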

Plasmodium berghei [17] = experiment: Antiplasmodial activity against Plasmodium berghei ANKA infected in NMRI mouse assessed as survival days at 30 mg/kg, po QD for 4 days; type: functional; details: time 4 day
Plasmodium berghei [18] = experiment: Antiplasmodial activity against Plasmodium berghei ANKA infected in NMRI mouse assessed as reduction in parasitemia at 10 mg/kg, po QD for 4 days; type: functional; design: scale not given: the % may be the effect or the level left; details: time 4 day; in short: as §4
Plasmodium berghei [19] = experiment: Antiplasmodial activity against Plasmodium berghei ANKA infected in NMRI mouse assessed as survival days at 10 mg/kg, po QD for 4 days; type: functional; details: time 4 day
Plasmodium berghei [20] = experiment: Antiplasmodial activity against Plasmodium berghei infected in NMRI mouse assessed as reduction in parasitemia at 3 mg/kg, po QD for 4 days; type: functional; design: scale not given: the % may be the effect or the level left; details: time 4 day; in short: as §4
Plasmodium berghei [21] = experiment: Antiplasmodial activity against Plasmodium berghei ANKA infected in NMRI mouse assessed as survival days at 3 mg/kg, po QD for 4 days; type: functional; details: time 4 day
Plasmodium berghei [22] = experiment: Antiplasmodial activity against Plasmodium berghei ANKA infected in NMRI mouse assessed as reduction in parasitemia at 1 mg/kg, po QD for 4 days; type: functional; design: scale not given: the % may be the effect or the level left; details: time 4 day; in short: as §4
Plasmodium berghei [23] = experiment: Antiplasmodial activity against Plasmodium berghei ANKA infected in NMRI mouse assessed as survival days at 1 mg/kg, po QD for 4 days; type: functional; details: time 4 day
Plasmodium berghei [24] = experiment: Antiplasmodial activity against GFP-transfected Plasmodium berghei ANKA infected in NMRI mouse assessed as reduction in parasitemia by measuring effective dose administered once daily oral dose for 4 days; type: functional; details: 96 h, time 4 day; in short: as §4
Plasmodium falciparum [25] = experiment: Antiplasmodial activity against drug resistant Plasmodium falciparum W2 by [3H]hypoxanthine incorporation assay; type: functional, organism-based
In short: (§5)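 Strains (K1, W2, 7G8, TM90C2A, D6, V1/S resistant; NF54 sensitive) cultured by the Trager and Jensen method; EC50 determined in vitro from [3H]hypoxanthine incorporation.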

Plasmodium falciparum [26] = experiment: Antiplasmodial activity against drug resistant Plasmodium falciparum K1 by [3H]hypoxanthine incorporation assay; type: functional, organism-based; in short: as §5
Plasmodium falciparum [27] = experiment: Antiplasmodial activity against drug resistant Plasmodium falciparum […] [3H]hypoxanthine incorporation assay; type: functional, organism-based; in short: as §5
[28] = Intrinsic clearance in Sprague-Dawley rat liver microsomes at 0.5 uM in presence of NADPH incubated upto 30 mins by UPLC-MS/MS analysis; type: ADME, Microsome; details: 0.5 h; in short: as §1
[29] = Protein binding in CD1 mouse plasma measured after 5 hr by UPLC-MS/MS analysis based equilibrium dialysis method; type: ADME, cell-free; details: mouse, 5 h
In short: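 Equilibrium dialysis of female CD1 mouse plasma spiked at 10 μg/mL (12-14 kDa membrane) against isotonic buffer for 5 h at ~37°C with shaking. Unbound fraction taken as the buffer/plasma peak-area ratio by UPLC-MS/MS. n=6 replicates, run in triplicate.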

[30] = Intrinsic clearance in rat hepatocytes; type: ADME, cell-based, Hepatocyte
[31] = Hepatic extraction in rat during hepatic portal vein study; type: ADME; details: read-out: ERH
Plasmodium falciparum [32] = experiment: Antiplasmodial activity against drug resistant Plasmodium falciparum 7G8 by [3H]hypoxanthine incorporation assay; type: functional, organism-based; in short: as §5
Plasmodium falciparum [33] = experiment: Antiplasmodial activity against drug resistant Plasmodium falciparum TM90C2A by [3H]hypoxanthine incorporation assay; type: functional, organism-based; in short: as §5
Plasmodium falciparum [34] = experiment: Antiplasmodial activity against drug resistant Plasmodium falciparum D6 by [3H]hypoxanthine incorporation assay; type: functional, organism-based; in short: as §5
Plasmodium falciparum [35] = experiment: Antiplasmodial activity against drug resistant Plasmodium falciparum V1/S by [3H]hypoxanthine incorporation assay; type: functional, organism-based; in short: as §5
HepG2 = experiment: Antiproliferative activity against human HepG2 cells assessed as reduction in cell viability; type: cell-based

SMILES | EC50 (Plasmodium berghei [1]) | EC50 (Plasmodium yoelii) | EC50 (Plasmodium falciparum [2]) | EC50 (Plasmodium falciparum [3]) | EC50 (MRC5) | CLH [4] | solubility kinetic [5] | Papp at 5 h, 10 µM [6] | CLH [7] | IC50 [8] | clearance [9] | Vd [10] | half-life [11] | Cmax [12] | AUC [13] | Tmax [14] | Activity (Plasmodium berghei [18]) | Survival (Plasmodium berghei [19]) | Activity (Plasmodium berghei [20]) | Survival (Plasmodium berghei [21]) | further results
O=C(NCCN1CCCC1)c1cc(NCCCCN2CCOCC2)nc2ccc(Cl)cc12 | 5 nM | 18 nM | 104 nM | 4 nM | 13000 nM | 2 mL/min/g | 217 µM (≈ 99.8 µg/mL) | 0.2 ×10⁻⁶ cm/s | < 1 mL/min/g | > 11000 nM | 4 mL/min/kg | 3.5 L/kg | 12.5 h | 579 ng/mL | 2940 ng·h/mL | 2 h | 99.7% | 15 days | 96% | 9 days | bioavailability [15]: 16%; Activity (Plasmodium berghei [16]): 99.8%; Survival (Plasmodium berghei [17]): 22 days; Activity (Plasmodium berghei [22]): 48%; Survival (Plasmodium berghei [23]): 6 days; ED90 (Plasmodium berghei [24]): 2.6 mg/kg
O=C(NCCN1CCCC1)c1cc(NCCC2CCOCC2)nc2ccc(Cl)cc12 | 14 nM | 1 nM | 39 nM | 6 nM | 31000 nM | 2 mL/min/g | 230 µM (≈ 99.1 µg/mL) | 4.8 ×10⁻⁶ cm/s | 1 mL/min/g | > 11000 nM | 34 mL/min/kg | 7.4 L/kg | 2.9 h | 193 ng/mL | 1210 ng·h/mL | 0.5 h | 99.9% | 8 days | 98% | 6 days | EC50 (Plasmodium falciparum [25]): 0.6 nM; EC50 (Plasmodium falciparum [26]): 0.8 nM; EC50 (Plasmodium falciparum [27]): 0.5 nM; CLH [28]: 0.8 mL/min/g; PPB [29]: 77%; bioavailability [15]: 23%; Activity (Plasmodium berghei [16]): 99.9%; Survival (Plasmodium berghei [17]): 10 days; Activity (Plasmodium berghei [22]): 90%; Survival (Plasmodium berghei [23]): 7 days; ED90 (Plasmodium berghei [24]): 1 mg/kg; CLH [30]: 3 mL/min/g; hepatic extraction ratio [31]: 0.76; EC50 (Plasmodium falciparum [32]): 0.7 nM; EC50 (Plasmodium falciparum [33]): 0.5 nM; EC50 (Plasmodium falciparum [34]): 0.7 nM; EC50 (Plasmodium falciparum [35]): 0.9 nM
O=C(NCCNC1CC1)c1cc(-c2ccc(CN3CCOCC3)cc2)nc2ccc(F)cc12 |  |  |  | 2 nM |  | 2 mL/min/g |  | 4.9 ×10⁻⁶ cm/s |  |  |  |  |  |  |  |  |  |  |  |  | EC50 (HepG2): > 50000 nM
O=C(NCCN1CCC1)c1cc(-c2ccc(CN3CCOCC3)cc2)nc2ccc(F)cc12 |  |  |  | 4 nM |  | 0.5 mL/min/g | 71 µM (≈ 31.8 µg/mL) | 7.5 ×10⁻⁶ cm/s |  |  |  |  |  |  |  |  | 99.1% | 20.3 days | 99.2% | 9.3 days | EC50 (HepG2): 41000 nM
